In ChEMBL document CHEMBL5724801, “EUbOPEN Chemogenomics Library - Multiplex” (2024):
“And” between values parts separate entries of the source, which are not always exact repeats. Equal values may be shown once.

System: U2OS
Experiment: Multiplex assay against U2OS
Type: toxicity, cell-based
Settings: human
In short: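 Live cells carried four stains from seeding: Hoechst33342, BioTracker Green Microtubule Cytoskeleton Dye, MitoTracker Red and Annexin V Alexa Fluor 680. They were imaged on a CQ1 microscope at 37°C and 5% CO2 after compound addition. Using CellPathfinder machine-learning gating, cells were split into Hoechst high-intensity objects or normal cells, normal cells into healthy, pyknosed or fragmented nuclei, and pyknosed cells into mitotic or apoptotic; tubulin, mitochondrial-mass and membrane-permeability phenotypes are per cents of healthy-nucleus cells.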

[1] = 12 h, 1 µM, compound concentration 1 uM
[2] = 12 h, 10 µM, compound concentration 10 uM
[3] = 24 h, 1 µM, compound concentration 1 uM
[4] = 24 h, 10 µM, compound concentration 10 uM
[5] = 48 h, 1 µM, compound concentration 1 uM
[6] = 48 h, 10 µM, compound concentration 10 uM

`CC[C@H]1OC(=O)[C@H](C)[C@@H](O[C@H]2C[C@@](C)(OC)[C@@H](O)[C@H](C)O2)[C@H](C)[C@@H](O[C@@H]2O[C@H](C)C[C@H](N(C)C)[C@H]2O)[C@@]2(C)CC(C)=C(O2)[C@H](C)[C@@H](O)[C@]1(C)O` was tested, and the “Population Apoptotic (%)” value [1] was 50% and 84%, the “Population Fragmented Nuclei (%)” value [1] was 19% and 23% and the “Population Healthy Nuclei (%)” value [1] was 63% and 62%. For the same compound, the “Population Hoechst High Intensity Objects (%)” value [1] was 3% and 1%, the “Population Membrane Permeable-Phenotype (%)” value [1] was 33% and 21% and the “Population Mitochondria Different-Phenotype (%)” value [1] was 23% and 14%. For the same compound, the “Population Normal (%)” value [1] was 96% and 98%, the “Population Pyknosed Nuclei (%)” value [1] was 17% and 14% and the “Population Tubulin-Different-Phenotype (%)” value [1] was 25% and 14%. The “Total Cell Count” value [1] was 226 and 91, the “Population Apoptotic (%)” value [2] was 65% and 73% and the “Population Fragmented Nuclei (%)” value [2] was 34% and 21%. For the same compound, the “Population Healthy Nuclei (%)” value [2] was 40% and 47%, the “Population Hoechst High Intensity Objects (%)” value [2] was 7% and 4% and the “Population Membrane Permeable-Phenotype (%)” value [2] was 82% and 72%. For the same compound, the “Population Mitochondria Different-Phenotype (%)” value [2] was 63% and 81%, the “Population Mitotic Cells (%)” value [2] was 34% and 26% and the “Population Normal (%)” value [2] was 92% and 95%. The “Population Pyknosed Nuclei (%)” value [2] was 25% and 31%, the “Population Tubulin-Different-Phenotype (%)” value [2] was 89% and 96% and the “Total Cell Count” value [2] was 223 and 128. The “Population Apoptotic (%)” value [3] was 65% and 72%, the “Population Fragmented Nuclei (%)” value [3] was 20% and 19% and the “Population Healthy Nuclei (%)” value [3] was 63% and 64%. For the same compound, the “Population Hoechst High Intensity Objects (%)” value [3] was 4% and 5%, the “Population Membrane Permeable-Phenotype (%)” value [3] was 20% and 14% and the “Population Mitochondria Different-Phenotype (%)” value [3] was 15% and 14%. For the same compound, the “Population Mitotic Cells (%)” value [3] was 35% and 27%, the “Population Normal (%)” value [3] was 95% and 94% and the “Population Pyknosed Nuclei (%)” value [3] was 16%. The “Population Tubulin-Different-Phenotype (%)” value [3] was 17% and 10%, the “Total Cell Count” value [3] was 256 and 115 and the “Population Apoptotic (%)” value [4] was 67% and 82%. The “Population Fragmented Nuclei (%)” value [4] was 33% and 24%, the “Population Healthy Nuclei (%)” value [4] was 36% and 45% and the “Population Hoechst High Intensity Objects (%)” value [4] was 5% and 4%. For the same compound, the “Population Membrane Permeable-Phenotype (%)” value [4] was 56% and 75%, the “Population Mitochondria Different-Phenotype (%)” value [4] was 65% and 86% and the “Population Mitotic Cells (%)” value [4] was 32% and 17%. For the same compound, the “Population Normal (%)” value [4] was 94% and 95%, the “Population Pyknosed Nuclei (%)” value [4] was 29% and 30% and the “Population Tubulin-Different-Phenotype (%)” value [4] was 76% and 88%. For the same compound, the “Total Cell Count” value [4] was 210 and 121, the “Population Apoptotic (%)” value [5] was 67% and 78% and the “Population Fragmented Nuclei (%)” value [5] was 19% and 32%. The “Population Healthy Nuclei (%)” value [5] was 54% and 58%, the “Population Hoechst High Intensity Objects (%)” value [5] was 9% and 2% and the “Population Membrane Permeable-Phenotype (%)” value [5] was 13% and 12%. For the same compound, the “Population Mitochondria Different-Phenotype (%)” value [5] was 8% and 12%, the “Population Mitotic Cells (%)” value [5] was 32% and 21% and the “Population Normal (%)” value [5] was 91% and 97%. The “Population Pyknosed Nuclei (%)” value [5] was 26% and 9%, the “Population Tubulin-Different-Phenotype (%)” value [5] was 11% and 7% and the “Total Cell Count” value [5] was 300 and 147. The “Population Apoptotic (%)” value [6] was 85% and 83%, the “Population Fragmented Nuclei (%)” value [6] was 37% and 20% and the “Population Healthy Nuclei (%)” value [6] was 31% and 42%. The “Population Hoechst High Intensity Objects (%)” value [6] was 7% and 9%, the “Population Membrane Permeable-Phenotype (%)” value [6] was 58% and 62% and the “Population Mitochondria Different-Phenotype (%)” value [6] was 55% and 81%. The “Population Mitotic Cells (%)” value [6] was 14% and 16%, the “Population Normal (%)” value [6] was 92% and 90% and the “Population Pyknosed Nuclei (%)” value [6] was 31% and 36%. The “Population Tubulin-Different-Phenotype (%)” value [6] was 63% and 88% and the “Total Cell Count” value [6] was 236 and 112.
